Measured values gathered from unrelated publications.
Compare with care: the assays were run in different laboratories.
Target: Sodium-dependent noradrenaline transporter (SLC6A2, Homo sapiens, UniProt P23975)

| Compound | effect on | action | method | cell line | tested at | inhibition [%] |
| --- | --- | --- | --- | --- | --- | --- |
| O[C@@H]1[C@H](O)[C@@H]2C[C@@H]2[C@H]1n1cnc2c(NCc3cccc(Cl)c3)nc(C#Cc3ccccc3)nc21 | ligand displacement |  | radioligand |  | 10 µM | 34 |
| Nc1ccc(-c2ccncc2)cc1NC(=O)N1CCCC1 | cell-free assay |  |  |  | 10 µM | 15 |
| N#Cc1cc(Cn2c(N3CCCC3)nc3ccccc32)ccc1F | ligand displacement |  |  |  | 10 µM | 39.4 |
| CN1CCN(CCCOc2ccc(=O)n(-c3ccc(Cl)c(Cl)c3)n2)CC1 | ligand displacement |  |  |  | 1 µM | 14.4 |
| Clc1ccc(C(c2ccc(Cl)cc2)c2nnnn2CCCCN2CCC(Cc3ccccc3)CC2)cc1 | transporter uptake | inhibitor |  | HEK293 | 1 µM | 68.8 |
| O[C@@H]1[C@H](O)[C@@H]2C[C@@H]2[C@H]1n1cnc2c(NCc3cccc(Cl)c3)nc(C#Cc3ccc(F)c(F)c3)nc21 | ligand displacement |  | radioligand |  | 10 µM | 51 |
| O=C1N=C(N2CCCCN2)S/C1=C\c1ccc(F)cc1O | ligand displacement |  | radioligand |  | 10 µM | < 10 |
| Fc1ccc(C(c2ccc(F)cc2)c2nnnn2CCCCN2CCC(c3ccccc3)CC2)cc1 | transporter uptake | inhibitor |  | HEK293 | 1 µM | 64.4 |
| COC(=O)c1ccc(-n2c(C)cc(C(=O)CSc3ccc(NC(C)=O)cc3)c2C)cc1 | ligand displacement |  | radioligand |  | 10 µM | 50 |
| c1ccc(CCCC2CCN(CCCCn3nnnc3C(c3ccccc3)c3ccccc3)CC2)cc1 | transporter uptake | inhibitor |  | HEK293 | 1 µM | 73.9 |
| COc1cc(NC(C)=O)c(Cl)cc1C(=O)Nc1nccs1 | cell-free assay |  |  |  | 10 µM | 1.8 |
| CCN(CC)c1ccc(C2Nc3ccc(C(=O)c4ccccc4)cc3NC3=C2C(=O)CC(C)(C)C3)cc1 (stereo not drawn) | ligand displacement |  | radioligand |  | 10 µM | 51 |
